Results from different studies.
Target: Serine/threonine-protein kinase 32C (STK32C, Homo sapiens, UniProt Q86UX6)

SMILES	test	conditions	remaining binding [%]
O=C(c1ccc(Nc2ncc(Cl)c(-c3cc4ccccc4s3)n2)cc1)N1CCC(N2CCCC2)CC1	binding, competition with immobilised ligand	1 µM	100
Cc1nc(Cc2cccc(C(F)(F)F)c2)sc1-c1ccc(C(N)=O)nc1	cell-free assay, competition with immobilised ligand	1 µM	87
O=C(NCCCN1CCOCC1)c1ccc(Nc2ncc(Cl)c(-c3ccc(Cl)s3)n2)cc1	binding, competition with immobilised ligand	1 µM	100
CN(CCCC(F)(F)F)c1nccc(-c2cnn3ncccc23)n1	binding	1 µM	65
O=C(c1ccc(Nc2nccc(-c3cc4ccccc4s3)n2)cc1)N1CCC(N2CCCC2)CC1	binding, competition with immobilised ligand	1 µM	100
C[C@@H]1CN(c2cc(-c3nn(C)c4ccc(OC5(C)CC5)cc34)ncn2)C[C@H](C)O1	cell-free assay, competition with immobilised ligand	1 µM	100
CCN1CCN(Cc2ccc(C(=O)Nc3ccc(C)c(Oc4ccc5c(c4)CC(=O)N5)c3)cc2C(F)(F)F)CC1	binding, competition with immobilised ligand	1 µM	100
CS(=O)(=O)N1CCCC(NC(=O)[C@H](CCC2CCCCC2)NC(=O)c2ccc(CNc3ncnc4c3nnn4-c3ccccc3)cc2)C1 (stereo partly shown)	cell-free assay, competition with immobilised ligand	0.1 µM	100
CN(C)c1nccc(-c2cnc3ncccn23)n1	binding	1 µM	100
C[C@@H](c1ccc(-n2cnc3c(N)ncnc32)cc1)N1CCc2nn(C)c(Cc3ccccc3)c2C1=O	binding, competition with immobilised ligand	0.1 µM	89
CN1CCN(c2cnc3c(C4CCN(C(=O)c5ccc(OC(F)(F)F)cc5N)CC4)ncnc3c2)CC1	cell-free assay, competition with immobilised ligand	1 µM	100
N[C@@H]1CCN(c2nccc(-c3cnn4ncccc34)n2)C1	binding	1 µM	99
C[C@@H]1CN(c2ccc3ncc(-c4ccc5[nH]nc(C6CC6)c5c4)n3n2)C[C@H](C)O1	binding, competition with immobilised ligand	0.5 µM	100
CCOC(=O)c1cc2cc(-c3cc(C(=O)NCc4ccc(C(=O)O)cc4)nn3C)ccc2[nH]1	cell-free assay, competition with immobilised ligand	0.1 µM	100
C[C@H]1CCN(c2nccc(-c3cnn4ncccc34)n2)C1	binding	1 µM	100
CC(C)(C)c1ccc(-c2nc(CBr)nn2-c2cccc(O)c2)cc1	cell-free assay, competition with immobilised ligand	10 µM	54
CNC(=O)[C@@H]1CC[C@@H](n2c(-c3ccc4cnccc4c3)nc3ccc(C(=O)NCc4cccc(C(N)=O)c4)cc32)C1	binding, competition with immobilised ligand	1 µM	93
c1cncc(-c2cccc(Nc3nccc(NC4CCCCC4)n3)c2)c1	binding, competition with immobilised ligand	10 µM	55
CO[C@H]1CC[C@H](CNc2ccc(S(=O)(=O)NC(=O)c3ccc(N4CCN(CC5=C(c6ccc(Cl)cc6)CC(C)(C)CC5)CC4)cc3Oc3cnc4[nH]ccc4c3)cc2[N+](=O)[O-])CC1	cell-free assay, competition with immobilised ligand	1 µM	54
Cc1cnn2ncc(-c3ccnc(N(C)C)n3)c2c1	binding	1 µM	100
O=C(Nc1cnc(Oc2ccc(F)cc2)nc1)N1CCc2ncccc2[C@@H]1c1ccc(F)cc1	cell-free assay, competition with immobilised ligand	1 µM	96
CN(C)c1ncc(F)c(-c2cnn3ncccc23)n1	binding	1 µM	87
O=C(NCC1CCOCC1)c1n[nH]cc1NC(=O)c1c(F)cccc1F	binding, competition with immobilised ligand	1 µM	100
c1cnn2ncc(-c3ccnc(N4CCC45COC5)n3)c2c1	binding	1 µM	68
CC(=O)N1CCC(c2ccc(C(=O)NC(=N)N)cc2C(F)(F)F)CC1	cell-free assay, competition with immobilised ligand	1 µM	100
